# Most compounds without a hit are left out; they make up all but 2.1% or so of the library.
# APJ ag: APJ receptor agonism. CHO-K1 APJ PathHunter beta-arrestin, luminescence; 0% DMSO wells, 100% apelin. activation, % at 20 µM. 0.11% of 330,000 active;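 active means activation more than six SD over the plate average, tested at 20 µM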;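 further: 0% = DMSO alone and 100% = apelin-13 at 10 nM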
#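 Test system: CHO-K1 APJ beta-arrestin complementation cell line | Compound: Single test compound dose, 20 µM final, 1% DMSO | Incubation: Compound 90 min 25 °C, reagent 1 h | Measured by: beta-gal luminescence | Read-out basis: APJ–arrestin association signal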
# EBI2 antag: blocks human EBI2 receptor beta-arrestin signaling | AID 651636 | 0.81% of 360,000 active | inhibition, % at 5 µM | EBI2 beta-arrestin recruitment, luminescence, 7a,25-OHC stimulated; in the data active means inhibition above about 38%;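 further: enzyme fragment complementation signal reports receptor beta-arrestin coupling in cells; 0% = agonist plus DMSO wells and 100% = wells without agonist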
# HTR2A ag: agonists of mouse serotonin 5-HT2A receptor (HTR2A). activation, % at 7.6 µM. AID 624169. CHO-K1 mHTR2A beta-arrestin complementation, luminescence; percent of 30 µM serotonin response. 0.66% of 360,000 active;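 active means activation above a run cutoff, the mean activation of all tested compounds plus 3 SD, cut at about 14% in these data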;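 further: 0% = plate median of compound wells and 100% = 30 µM serotonin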
# Target sequence (P35363 whole entry, looked up): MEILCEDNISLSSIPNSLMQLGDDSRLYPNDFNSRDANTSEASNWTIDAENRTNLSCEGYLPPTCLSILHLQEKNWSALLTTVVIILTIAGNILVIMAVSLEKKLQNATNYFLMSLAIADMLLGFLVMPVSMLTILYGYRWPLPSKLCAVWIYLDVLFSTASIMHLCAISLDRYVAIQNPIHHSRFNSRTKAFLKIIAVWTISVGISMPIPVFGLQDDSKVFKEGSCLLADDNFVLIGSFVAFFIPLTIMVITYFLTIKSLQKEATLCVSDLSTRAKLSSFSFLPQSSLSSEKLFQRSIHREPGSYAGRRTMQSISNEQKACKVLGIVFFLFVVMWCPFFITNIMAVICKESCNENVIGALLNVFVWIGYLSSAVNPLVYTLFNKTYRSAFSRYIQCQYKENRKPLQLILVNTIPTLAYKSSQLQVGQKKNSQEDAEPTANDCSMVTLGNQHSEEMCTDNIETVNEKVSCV
# APJ antagonist: antagonists of human APJ apelin receptor; CHO-K1 APJ beta-arrestin complementation, luminescence; P35414; AID 2521; inhibition, % at 20 µM; 0.32% of 330,000 active;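 active means inhibition above about 40% at 20 µM, limit read from the data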;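 further: cells challenged with 10 nM apelin-13 agonist together with compound; plate controls were apelin-13 plus DMSO wells for no effect and DMSO wells lacking apelin-13 for full effect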
# CXCR6 block: inhibitors of human CXCR6 receptor | CHO-K1 PathHunter CXCR6 beta-arrestin, luminescence | inhibition, % at 20 µM | 0.36% of 360,000 active; in the data active means inhibition above about 34%, passing the limit was not always enough;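 further: antagonist mode with CXCL16 agonist at 10 nM final; 0% = 10 nM CXCL16 with DMSO and 100% = unstimulated wells without agonist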
# CCR6 antagonist: antagonists of human CCR6 receptor; P51684; CHO-K1 CCR6 PathHunter beta-arrestin, luminescence, CCL20-stimulated; 0.49% of 340,000 active; inhibition, % at 20 µM;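 active means compounds whose inhibition of the agonist-driven luminescence signal at 20 µM reaches about 50%, limit read from the data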;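 further: cells stimulated with CCL20 at 14 nM final; plate controls were DMSO with CCL20 for no effect and DMSO without agonist for full effect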
# EBI2 conf: confirmation of human EBI2 receptor antagonists; shares compounds with EBI2 antag; EBI2 beta-arrestin luminescence, 7a,25-OHC antagonism; inhibition, % at 5 µM; 29% of 2,400 active;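 active means inhibition of at least 50%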
# EBI2 agonist: EBI2 agonism counter-screen | shares compounds with EBI2 antag | EBI2-expressing cells, agonist mode, luminescence, 60 min; 0% vehicle, 100% 7α,25-dihydroxycholesterol control | activation, % at 5 µM | 2,400 tested, under 10 active | AID 652000;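 active means activation of at least 50%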
# bGal cs: beta-galactosidase inhibition counter-screen. shares compounds with EBI2 antag. AID 652176. inhibition, % at 5 µM. 1% of 2,400 active. purified beta-galactosidase, luminescent Galacton Star, 15 min;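 active means replicate-average signal at least 3 plate SD below neutral wells, shown as high inhibition, flagging enzyme-inhibiting false positives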;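 further: 0% = DMSO wells with enzyme and 100% = wells lacking enzyme; higher means stronger loss of beta-gal luminescence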
# The depositor's hits bear a star; . = not tested or not shown.
SMILES,APJ ag,EBI2 antag,HTR2A ag,APJ antagonist,CXCR6 block,CCR6 antagonist,EBI2 conf,EBI2 agonist,bGal cs
O=C(NCc1ccco1)C1Cc2c(-c3cccc(F)c3)ccnc2O1 (configuration not stated),.,-15.6,-2.1,.,-6.4,.,.,.,.
Cc1cccc(NC(=O)c2ccc(OC3CSC3)cc2)c1,-3.4,55.4*,-6.0,2.8,-14.5,0.8,48.1,1.8,-2.6
Cc1ccc(NCC(=O)N2CCN(S(=O)(=O)c3ccccc3)CC2)cc1F,-4.8,87.5*,10.1,-5.9,-13.9,15.1,48.3,-0.7,-9.4
CCOC(=O)C1(Cc2cccc(OC)c2)CCCN(Cc2cc(OC)c(O)c(OC)c2)C1 (configuration not stated),1.8,81.5*,-0.7,-31.5,-12.7,-9.9,57.7*,-1.2,-4.5
O=C(Cn1nnc2c(sc3nc4c(c(-c5ccccc5)c32)CCC4)c1=O)c1ccccc1,-2.3,29.1*,-1.3,-17.6,3.1,9.2,-0.3,1.3,4.2
CC(=O)N(Cc1ccco1)c1nc(C(=O)Nc2ccc(Cl)cc2)c(C)s1,-0.6,61.2*,-2.2,4.9,6.0,24.9,17.2,1.1,6.5
COc1ccc(S(=O)(=O)N2CCN(C(=O)c3cccc(Cl)c3)CC2)cc1,-3.5,-2.1,-0.8,-4.7,-4.9,5.8,.,.,.
CC(NC(=O)Nc1ccc(Cl)cc1)C1CCCO1 (configuration not stated),-3.7,1.3,0.1,-10.0,3.4,1.4,.,.,.
COc1ccc(C=CC(=O)c2ccc(OC)c(OC)c2)cc1O,.,3.8,6.3,.,3.9,.,.,.,.
Cc1noc(C)c1S(=O)(=O)N1CCCC(C(=O)N2CCN(C3CCCCC3)CC2)C1 (configuration not stated),-4.7,1.1,-0.1,-72.1,1.7,1.3,.,.,.
O=C1CCCC(O)=C1N=Nc1cccc(C(=O)O)c1,0.4,-6.5,7.3,12.5,-3.3,6.3,.,.,.
COc1ccc(CCC(=O)N2CCN(S(=O)(=O)c3cccc(Cl)c3)CC2)cc1,-4.4,71.9*,-5.1,12.5,-1.9,11.5,47.1,-0.4,-17.4
CC(C)c1c(O)nc(SCC(=O)N2CCCCC2)[nH]c1=O,0.0,4.6,12.7,2.4,-1.1,1.0,.,.,.
O=C(c1ccc(Cl)c(S(=O)(=O)N2CCCCCC2)c1)N1CCCC(C(F)(F)F)C1 (configuration not stated),-6.9,5.7,4.1,10.7,0.6,6.0,.,.,.
CCc1cc2cc(C(=O)N3CCN(c4ccccc4)CC3)sc2s1,-5.7,83.0*,-0.4,7.3,-1.5,-13.7,46.1,-1.6,-14.6
O=C(NCCN1CCN(C(=O)c2ccc(Br)cc2)CC1)c1ccc(Br)cc1,3.4,43.7*,-9.1,14.7,-7.5,-1.8,22.4,-1.2,-5.6
COc1ccc(-c2cccc(NS(=O)(=O)c3ccc([N+](=O)[O-])cc3)c2)nn1,6.8,3.0,-2.3,-57.2,-7.1,13.4,.,.,.
Nc1cc(=O)[nH]c(SCC(=O)Nc2cc(Cl)cc(Cl)c2)n1,-2.7,11.3,1.8,-5.3,7.0,-1.4,.,.,.
COc1ccc(-c2cc(-c3ccccc3)c(C#N)c(S(C)(=O)=O)n2)cc1,3.6,65.7*,-3.2,-5.5,2.9,-3.8,71.8*,5.0,8.1
Cc1ccc(/C=C/C(=O)N2CCCC(C)C2)cc1 (configuration not stated),-3.7,67.1*,-3.3,5.5,9.5,6.5,42.4,-0.1,10.8
CCn1c(SCC(=O)N/N=C/c2ccc(C)o2)nnc1-c1ccccc1,-0.6,51.1*,2.1,-6.6,10.4,-3.8,25.5,2.6,2.9
CCC(/C=C1\Oc2ccc(OC)cc2N1C)=C\c1sc2ccccc2[n+]1CCCS(=O)(=O)[O-],.,-13.4,0.1,.,9.1,41.2,.,.,.
Nc1nc2ccc(Br)cc2o1,.,-3.0,-3.3,.,1.5,-1.5,.,.,.

# Compound activity: PubChem BioAssay, several laboratories
